A short description of data set [1]: Diffusion-ordered NMR spectroscopy. In kind it is physicochemical. To be noted: approximated from DOSY diffusion rate by the Stokes-Einstein relationship.
Data set [2] relates to liver and kidney. The data set can be described thus: Biocompatibility of CB[7]-PEG in healthy rats. In kind it is in vivo, Sprague Dawley rats. To be noted: s.c. 0.2 mg/kg once daily for six weeks, n=4. A digest of the protocol: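 Healthy 10-week-old Sprague Dawley rats (n=4) received CB[7]-PEG at 0.2 mg/kg s.c. in PBS (pH 7.4) once daily for six weeks. […] Blood chemistry was run on an automated analyzer from samples taken on days 14, 28 and 42. At endpoint, liver and kidney were collected for single-blinded histopathology.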

For data set [3] the following is noted: insulin hexamer, for comparison; cited from earlier work.

Regarding `CC[C@H](C)[C@H](NC(=O)[C@@H]1CCCN1C(=O)CNC(=O)[C@H](Cc1ccccc1)NC(=O)[C@H](CC(N)=O)NC(=O)[C@H](CC(N)=O)NC(=O)[C@H](CO)NC(=O)[C@H](CO)NC(=O)[C@H](Cc1c[nH]cn1)NC(=O)[C@@H](NC(=O)[C@H](CC(C)C)NC(=O)[C@H](Cc1ccccc1)NC(=O)[C@H](CC(N)=O)NC(=O)[C@H](C)NC(=O)[C@H](CC(C)C)NC(=O)[C@H](CCCNC(=N)N)NC(=O)[C@H](CCC(N)=O)NC(=O)[C@@H](NC(=O)[C@H](C)NC(=O)[C@@H]1CSSC[C@H](NC(=O)[C@@H](N)CCCCN)C(=O)N[C@@H](CC(N)=O)C(=O)N[C@@H]([C@@H](C)O)C(=O)N[C@@H](C)C(=O)N[C@@H]([C@@H](C)O)C(=O)N1)[C@@H](C)O)C(C)C)C(=O)N[C@@H](CC(C)C)C(=O)N1CCC[C@H]1C(=O)N1CCC[C@H]1C(=O)N[C@H](C(=O)N[C@@H](CC(N)=O)C(=O)N[C@H](C(=O)NCC(=O)N[C@@H](CO)C(=O)N[C@@H](CC(N)=O)C(=O)N[C@H](C(=O)N[C@@H](Cc1ccc(O)cc1)C(N)=O)[C@@H](C)O)C(C)C)[C@@H](C)O` [pramlintide], the “hydrodynamic radius (Rh)” value in data set [1] is given as 1.2 nm. In the case of “cucurbit[7]uril-conjugated polyethylene glycol [CB[7]-PEG]”, in data set [2], the “blood chemistry and liver/kidney histopathology vs untreated controls” value is on record as “No differences”. Consider insulin aspart, for which the “hydrodynamic radius (Rh)” value in data set [1] was about 2.2 nm. Regarding “insulin hexamer: hexameric association state of insulin”, the hydrodynamic radius entry in data set [3] was “approximately 2.8 nm”.

The values are drawn from article PMC7274092 (Nature biomedical engineering, 2020).
